Measured values gathered from unrelated publications.
Each line is one published result; the experiments were not run side by side.
Matrix: plasma

COc1ccc(F)cc1C(=O)NCc1ccc(-c2nn([C@@H](C)C(F)(F)F)c(N)c2C(N)=O)cc1 — AUC(0-inf) (human; oral; 200 mg; single dose, fasted, healthy volunteers): 85100 ng·h/mL
O=C(COc1ccc(Cl)cc1)NC12CC(c3nnc([C@H]4C[C@@H](OC(F)(F)F)C4)o3)(C1)C2 — AUC (human; oral; 45 mg; multiple doses, once daily, steady state, healthy volunteers): 36.5 µM·h
C=CC(=O)NC1CCN(c2ncc3ncnc(Nc4ccc(Oc5ccc6c(c5)ncn6C)c(C)c4)c3n2)CC1 — AUC(0-inf) (male human; oral; 60 mg; single dose, healthy volunteers): 14.2 µM·h
CC(=O)N(C)[C@H]1CCN(C(=O)c2cnc3c(c2)C[C@](C)(c2ccc(F)cc2)N3)C1 — AUC(0-inf) (male human; oral; 30 mg; multiple doses, once daily): 3.99 µM·h
COc1ccc(-c2c(Nc3ccccn3)[nH]c3c(C4=CCCCC4)c(-c4ccccc4)nn3c2=O)cc1 — AUC(0-t) (human; oral; 150 mg once daily; multiple doses, steady state, patients): 93600 ng·h/mL
N#Cc1cccc(-c2ccc3ncc(-c4cc(F)cc(F)c4)c(N4CCC(N)CC4)c3c2)c1O — AUC (male human; oral; 20 mg; single dose): 2360 ng·h/mL
CC(C)n1c(C2CCNCC2)nc2c([N+](=O)[O-])c(Br)c(Br)cc21 — AUC(0-t) (human; oral; 150 mg; patients): 2880 ng·h/mL
COc1ccc2c(c1)CN(C(=O)CCN1CCC(Cc3ccccc3)CC1)CC[S@@+]2[O-] — AUC(0-inf) (male human; intravenous; 0.05 mg/kg; healthy volunteers): 250 ng·h/mL
OC[C@H]1O[C@@H](c2cc(Cc3ccc(C4CC4)cc3)c(Cl)c3c2CCO3)[C@H](O)[C@@H](O)[C@@H]1O — AUC(0-inf) (human; oral; 0.3 mg; single dose, fed): 31 ng·h/mL
